Measured values as given in PubChem BioAssay AID489030 (Sanford-Burnham Center for Chemical Genomics, 2010).
Out of some 330,000 compounds screened, about 2,400 (0.73%) were called active. The sample holds actives, similar compounds and a random draw of the others, so the mix is not that of the screen. Rule for the calls: active = inhibition of at least 40% at 20 µM; inactive = the rest.

target: Apoptotic protease-activating factor 1 (Homo sapiens) (UniProt O14727); assay: inhibitors of human Apaf-1 apoptosome, primary screen, biochemical, DEVD-Rh110 fluorescence, uHTS (AID 489030); details: reconstituted apoptosome caspase-3 activity, at 20 µM, stronger effect = higher value;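 note: plate controls were DMSO wells for no effect and DEVD-CHO caspase inhibitor wells for full effect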
Procedure, shortened: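 Material: cell-free apoptosome with Apaf-1, procaspase-3 and caspase-9; Buffer or medium: Hepes pH 7.5 with detergent and BSA; Reagent: cytochrome c trigger plus (Z-DEVD)2-Rh110 caspase-3 substrate; Times: compound with Apaf-1, dATP, procaspase-3 30 min, then 50 min reaction, room temperature; Technique: Rh110 fluorescence intensity.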

Apoptotic protease-activating factor 1 (Homo sapiens), sequence (O14727 whole entry, looked up): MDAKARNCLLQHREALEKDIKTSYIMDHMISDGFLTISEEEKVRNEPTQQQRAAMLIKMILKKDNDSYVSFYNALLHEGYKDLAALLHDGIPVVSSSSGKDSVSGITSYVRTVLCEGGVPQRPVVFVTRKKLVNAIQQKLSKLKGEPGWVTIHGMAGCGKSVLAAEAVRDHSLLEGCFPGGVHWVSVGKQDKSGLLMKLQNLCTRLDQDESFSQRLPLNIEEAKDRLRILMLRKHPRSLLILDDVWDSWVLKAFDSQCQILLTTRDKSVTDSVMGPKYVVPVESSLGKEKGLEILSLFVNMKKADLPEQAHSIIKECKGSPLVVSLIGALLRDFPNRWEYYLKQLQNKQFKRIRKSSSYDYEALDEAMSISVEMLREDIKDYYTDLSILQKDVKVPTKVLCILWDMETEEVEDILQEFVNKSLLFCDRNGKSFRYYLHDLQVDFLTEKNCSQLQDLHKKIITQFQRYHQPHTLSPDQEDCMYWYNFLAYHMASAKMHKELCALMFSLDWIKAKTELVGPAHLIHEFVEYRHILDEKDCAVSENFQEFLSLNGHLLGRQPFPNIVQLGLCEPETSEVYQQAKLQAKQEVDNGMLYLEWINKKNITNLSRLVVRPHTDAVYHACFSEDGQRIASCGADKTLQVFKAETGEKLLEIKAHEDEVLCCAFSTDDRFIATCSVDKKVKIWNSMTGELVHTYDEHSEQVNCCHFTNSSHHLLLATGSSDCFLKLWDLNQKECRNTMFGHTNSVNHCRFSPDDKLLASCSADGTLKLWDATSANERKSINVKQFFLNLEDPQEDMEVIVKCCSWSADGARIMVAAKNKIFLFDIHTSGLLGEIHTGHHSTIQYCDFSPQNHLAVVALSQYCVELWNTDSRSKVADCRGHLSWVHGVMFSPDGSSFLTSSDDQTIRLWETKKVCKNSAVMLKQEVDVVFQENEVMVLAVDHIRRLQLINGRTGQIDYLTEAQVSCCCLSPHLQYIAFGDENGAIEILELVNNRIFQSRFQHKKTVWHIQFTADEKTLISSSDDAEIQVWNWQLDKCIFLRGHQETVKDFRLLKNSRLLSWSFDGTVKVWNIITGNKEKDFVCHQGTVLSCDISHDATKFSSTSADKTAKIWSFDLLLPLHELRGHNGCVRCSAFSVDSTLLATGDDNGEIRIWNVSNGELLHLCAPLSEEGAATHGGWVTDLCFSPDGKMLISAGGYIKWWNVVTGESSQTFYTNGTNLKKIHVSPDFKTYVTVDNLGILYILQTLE

| SMILES | inhibition |
| --- | --- |
| COc1cc(C2C(C(=O)c3cccs3)=C(O)C(=O)N2CCN2CCOCC2)ccc1OCCC(C)C (configuration not stated) | 6.88% (inactive) |
| CC1(C)CC(=O)C=C(c2ccc3ncccc3c2)C1 | -1.2% (inactive) |
| COc1ccc(NC(=O)c2cccc3c2C(=O)N(CC2CCCO2)C3)cc1OC (configuration not stated) | 2.96% (inactive) |
| CCOC(=O)Cc1cc(=O)[nH]c(/N=C(\N)Nc2ccc(OC)cc2)n1 | -3.54% (inactive) |
| C=CCC[C@H](Cc1ccc(F)cc1)C(=O)OC[C@@H](NC(=O)[C@@H](CC=C)CC(=O)N[C@H](CO)Cc1ccccc1)C(C)(C)C | 40.6% (active) |
| O=[N+]([O-])c1c(NCCO)cc(Sc2nc3ccccc3s2)c2nonc12 | 90.7% (active) |
| COc1ccc(N(CCC(=O)NCCc2ccccc2)S(=O)(=O)c2ccc(C)cc2C)cc1 | 54.9% (active) |
| CCOC(=O)N1CCC(NC(=O)Cc2cn(C)c3ccccc23)CC1 | 3.3% (inactive) |
| COc1cccc2sc3cc(NCC[C@@H]4CCCN4C)ccc3c(=O)c12 | 39.7% (inactive) |
| O=C(Cc1cc(=O)[nH][nH]1)N/N=C/c1ccccc1[N+](=O)[O-] | 40.8% (active) |
| Cc1cc(C)n(-c2nc(SCC(=O)N3CCCC3)c3c4c(sc3n2)CCCC4)n1 | 43.6% (active) |
| COc1ccc(OC)c(C(c2nnnn2C(C)(C)C)N2CCc3ccccc3C2)c1 (configuration not stated) | 11.5% (inactive) |
| Cc1ccc(C(=O)N/N=C\c2cc(Br)c(Br)o2)cn1 | 75.4% (active) |
| O=C(NC1CCCCC1)c1ccc(-c2ccc(Cl)cc2)o1 | 15% (inactive) |
| Clc1ccccc1CSc1nnc(-c2ccco2)c(-c2ccco2)n1 | 49.9% (active) |
| CC(=O)c1c(C)[nH]c(C(=O)COC(=O)CCOc2ccc(C)cc2)c1C | 9.54% (inactive) |
| COc1ccc(-c2nc3cnccn3c2NC2CCCCC2)cc1-c1cccc(Cl)c1 | 36.9% (inactive) |
| O=c1ccc2cc(S(=O)(=O)NCCCc3ccccc3)ccc2[nH]1 | 0.38% (inactive) |
| COC(=O)c1noc(C)c1-c1ccnn1C(=O)c1ccc(Cl)cc1 | 10.5% (inactive) |
| c1ccc(-c2cc(N3CCCCC3)c3ccccc3n2)cc1 | -0.639% (inactive) |
| Cc1nn(Cc2ccccc2)c2c1C(c1ccccc1)C(C#N)=C(N)O2 (configuration not stated) | 7.58% (inactive) |
| O=C1NNC(c2ccccc2)=N/C1=C\c1ccc(Cl)cc1 | 50.6% (active) |

| SMILES | inhibition |
| --- | --- |
| O=C(Nc1ccccc1Cl)NC1(C(=O)N2CCOCC2)CCCCC1 | -1.88% (inactive) |
| COc1ccc(OC)c(NC(=S)N2CCc3ccccc3C2)c1 | -1.06% (inactive) |
| CCC(=O)c1ccc(OCC(=O)Nc2ccc(N3CCCCC3)cc2)cc1 | -8.58% (inactive) |
| CCCNC(=O)Nc1ccccc1C(=O)Nc1ccc(OC)cc1 | 11.1% (inactive) |
| COc1cccc(C(=O)NCCS(=O)(=O)NCC2CCCO2)c1 (configuration not stated) | -2.68% (inactive) |
| CC[C@]1(C(=O)OC)[C@H]2C(=O)N(Cc3ccccc3)C(=O)[C@H]2[C@H]2CN=C(SCc3ccccc3)N21 | 25.2% (inactive) |
| c1ccc(C2CNCc3c2ccc2ccccc32)cc1 (configuration not stated) | 13.6% (inactive) |
| C#CCOCCOCCOCCNc1nc(N2CCN(C(=O)[C@H](CCCCN)n3cc([C@@H](N)C(C)CC)nn3)CC2)nc(N2CCN(C(=O)[C@H](Cc3ccc(O)cc3)n3cc([C@@H](N)C(C)CC)nn3)CC2)n1 (some centres not stated) | -9.37% (inactive) |
| O=S(=O)(c1ccc(Br)cc1)N1CCC(c2nc3ccccc3[nH]2)CC1 | 6.06% (inactive) |
| Cc1ccc(F)cc1NC(=O)Cc1nn(C)c(=O)c2ccccc12 | -8.15% (inactive) |
| C#CCOCCOCCOCCNc1nc(N2CCN(C(=O)[C@H](CCC(=O)O)n3cc(CN)nn3)CC2)nc(N2CCN(C(=O)[C@H](CCC(=O)O)n3cc(CN)nn3)CC2)n1 | -8.71% (inactive) |
| Cc1c(-c2nn(C)c(=O)c3ccccc23)oc2ccc(F)cc2c1=O | 82% (active) |
| Cc1ccc(C)c2c1cc(C)c1nnc(SCC(=O)Nc3cccc(C(=O)O)c3)n12 | -9.82% (inactive) |
| O=C(Nc1ccccc1C(=O)O)c1cc(S(=O)(=O)N2CCCCC2)cs1 | -2.29% (inactive) |
| COc1ccccc1CNC(=O)[C@@H]1CCCN1C(=O)[C@@H]1Cc2ccccc2CN1C(=O)OC(C)(C)C | 11% (inactive) |
| COc1ccccc1C(=O)NCCC(=O)N(C)Cc1cccnc1 | -4.28% (inactive) |
| CC(C)CC(=O)N1CCN(Cc2ccccc2Br)CC1 | 8.5% (inactive) |
| CC(C)(C)CN1C(=O)C(=O)NC[C@H]1Cc1cccc2ccccc12 | -2.41% (inactive) |
| CCOC(=O)C1CCN(C(=O)c2ccccc2N(C)S(=O)(=O)c2ccccc2)CC1 | 2.95% (inactive) |
| COC(=O)[C@@H]1C[C@@]2(O)[C@H](O)[C@H](O)[C@H](O)C[C@H]2N1Cc1ccc(C(C)(C)C)cc1 | 10.6% (inactive) |
| Cc1ccc(C(=O)N/N=C/c2cccc3ccccc23)cn1 | -7.7% (inactive) |
| CNC(=O)NC(=O)CSc1nnc(-c2ccc(F)cc2)n1CC1CCCO1 (configuration not stated) | -8.1% (inactive) |

| SMILES | inhibition |
| --- | --- |
| O=C(Nc1cc(S(=O)(=O)N2CCOCC2)ccc1N1CCOCC1)c1c(F)cccc1Cl | -5.54% (inactive) |
| C#CCOCCOCCOCCNc1nc(N2CCN(C(=O)C([C@@H](C)O)n3cc([C@@H](N)CCCCN)nn3)CC2)nc(N2CCN(C(=O)[C@H](CCCCN)n3cc(CN)nn3)CC2)n1 (some centres not stated) | 42.2% (active) |
| C[C@@H](C(=O)N1CCNCC1)n1cc(CCC(=O)O)nn1 | 5.94% (inactive) |
| CC(C)c1ccc2oc(=O)cc(CN3CCN(Cc4ccccc4)CC3)c2c1 | 19.2% (inactive) |
| O=C(Nc1ccc(N2CCOCC2)cc1)c1ccc(-c2ccccc2[N+](=O)[O-])o1 | 2.89% (inactive) |
| O=C(CCNS(=O)(=O)c1ccccc1)NCCSc1ccc(Br)cc1 | 58.6% (active) |
| CCc1ccc(/C=N/NC(=O)c2nnn(-c3nonc3N)c2CN2CCc3ccccc32)cc1 | 8.04% (inactive) |
| Cc1ccc(NC2=NC(c3ccccc3)n3c(nc(C)cc3=O)N2)cc1 (configuration not stated) | 5.19% (inactive) |
| Cc1ccc2c(Cl)c(C(=O)NCCCn3ccnc3)sc2c1 | 10.1% (inactive) |
| COCCc1nn2c(=O)cc(COC(=O)c3cc(OC)c(OC)c(OC)c3)nc2s1 | -4.08% (inactive) |
| COc1ccc(CCNC(=O)CN(c2ccccc2)S(C)(=O)=O)cc1 | 4.78% (inactive) |
| CCOC(=O)N1CCC(NC(=O)CCc2cn(C)c3ccccc23)CC1 | 0.184% (inactive) |
| CN(C(=O)CCNC(=O)Cn1ccc2ccccc2c1=O)c1ccc(Br)cc1 | 3.8% (inactive) |
| ON=C1/C(=N\O)CC2(C/C1=N/O)OCCO2 | -16% (inactive) |
| COc1ccc(-n2nc(C(=O)Nc3cc(OC)c(OC)c(OC)c3)c3ccccc3c2=O)c(OC)c1 | 28.5% (inactive) |
| Cc1c(CCC(=O)O)c(=O)oc2cc3occ(-c4ccccc4)c3cc12 | -15.7% (inactive) |
| Cc1cc(OCc2cc(C(=O)NCc3cc(C(C)C)no3)no2)cc(C)c1Cl | 17.4% (inactive) |
| COc1ccc2nc(N3CCN(C(=O)c4ccc([N+](=O)[O-])o4)CC3)sc2c1 | 4.35% (inactive) |
| O=C(O)c1cc(Cl)c(Cl)cc1C(=O)Nc1cccc2ncccc12 | 80.4% (active) |
| CCc1ccc(CN(C)C(=O)CCc2nnc(-c3ccc(-c4ccccc4)cc3)o2)nc1 | 12.9% (inactive) |
| COc1cccc(S(=O)(=O)NCc2ccc(C(=O)NCc3ccccn3)cc2)c1 | 4.94% (inactive) |
| S=C(NCc1ccco1)NCc1ccccc1Cl | 10.3% (inactive) |

| SMILES | inhibition |
| --- | --- |
| Cc1ccsc1/C=N/NC(=O)Cc1cc(=O)[nH][nH]1 | 58.3% (active) |
| CC(C)CNC(=O)/C=C/C(=O)O | -2.85% (inactive) |
| COc1ccc(OCCNC(=O)c2cc(C3CC3)nc3c2cnn3C(C)C)cc1 | 15% (inactive) |
| O=Cc1c(Cl)cccc1Cl | -4.79% (inactive) |
| CCCCC(=O)Nc1ccc(C(=O)Nc2cc(C(F)(F)F)ccc2Cl)cc1 | 37.6% (inactive) |
| CCOC(=O)c1ccc(NC(=O)c2c(N)n(C)c(=O)[nH]c2=O)cc1 | -13.8% (inactive) |
| C#CCOCCOCCOCCNc1nc(N2CCN(C(=O)C([C@@H](C)CC)n3cc(C(N)COC(=O)C(F)(F)F)nn3)CC2)nc(N2CCN(C(=O)[C@H](CCCCN)n3cc(C(N)CC(C)C)nn3)CC2)n1 (some centres not stated) | 4.38% (inactive) |
| Cc1ccc(-c2ccc(/C=N/NC(=O)CN3CCOCC3)o2)cc1[N+](=O)[O-] | 73.9% (active) |
| COc1ccccc1-c1sc2ccccc2c1-c1ccc(Br)nc1 | 14.2% (inactive) |
| CC(C)Cc1nnc(NC(=O)CCNC(=O)c2ccccc2Cl)s1 | 12% (inactive) |
| CC(C)(C)C(=O)N1CCC[C@@]1(CO)C(=O)O | 6.37% (inactive) |
| CCN1C(=NCC(C)C)N[C@@H](CCc2ccccc2)[C@H](C(=O)NCC(C)C)[C@H]1C | 4.1% (inactive) |
| O=[N+]([O-])c1ccc(N(CCO)Cc2ccccc2)c([N+](=O)[O-])c1 | 5.52% (inactive) |
| COc1ccc(Cn2cccc(NC(=O)Nc3ccc(C#N)cc3)c2=O)cc1 | -0.047% (inactive) |
| C/C(=N\NC(=O)c1ccccc1F)c1ccccn1 | -4.33% (inactive) |
| CC(OC(=O)c1ccc(NS(=O)(=O)c2ccc3[nH]c(=O)[nH]c3c2)cc1)C(=O)Nc1cccc(Cl)c1Cl (configuration not stated) | 14% (inactive) |
| COc1ccc2sc(-c3ccccc3OC)c(-c3ccc(OCCN4CCCC4)cc3)c2c1 | 73.4% (active) |
| O=c1cc(N2CCCCC2)c(-c2ccccc2)nn1Cc1cccc(F)c1 | 44% (active) |
| C#CCOCCOCCOCCNc1nc(N2CCN(C(=O)[C@H](CCC(=O)O)n3cc(C(N)CO)nn3)CC2)nc(N2CCN(C(=O)[C@H](CCCCN)n3cc(C(N)[C@H](C)CC)nn3)CC2)n1 (some centres not stated) | 20.3% (inactive) |
| Oc1c(C=Nc2cccc3nsnc23)ccc2ccccc12 | 95.8% (active) |
| CCC(CC)c1nnc(NC(=O)C2=COCCO2)s1 | 3.27% (inactive) |
